The values below come from article PMC2638642 (Toxicological Sciences, 2008).

The test system of data set [1] is BALB/c mice. Put plainly: Serum clinical chemistry, 7-day toxicity study. Conditions: for BUN change: 3 mice per group. Type of data set: in vivo. The gist of the method: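 Groups of six female BALB/c mice were dosed iv or ip with the test compound at 50, 200 or 400 mg/kg once daily for 7 days; controls got 0.9% saline by the same route. Retro-orbital blood was taken from three randomly selected mice per group on day 3 (before the third dose) and day 8 (before sacrifice). Serum BUN, ALP and GGT were measured by an outside veterinary laboratory.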

The conditions of data set [2]: after iv administration in human; ref Palmer-Toy, 2000; Rybak, 2006; cited from earlier work.
Data set [3] deals with BALB/c mice. Description: Histopathology, 7-day toxicity study. The format is in vivo.
A short description of the next data set: Toxicokinetic. The format is in vivo, BALB/c mice. The gist of the method: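 Female BALB/c mice (12/group) got vancomycin iv or ip at 50, 200 or 400 mg/kg. Retro-orbital EDTA plasma came from three mice per time point, 0.083–24 h after doses 1 and 7. Plasma went through SPE with a tinidazole internal standard, eluted in acetonitrile:KH2PO4 pH 4, then gradient LC; calibration by 1/y-weighted regression of peak-area ratio. Noncompartmental analysis; F = (AUCip/AUCiv)×(Doseiv/Doseip).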

[4] abbreviates: high-dose treatment, day 8, serum.

On to `CN[C@H](CC(C)C)C(=O)N[C@H]1C(=O)N[C@@H](CC(N)=O)C(=O)N[C@H]2C(=O)N[C@H]3C(=O)N[C@H](C(=O)N[C@H](C(=O)O)c4cc(O)cc(O)c4-c4cc3ccc4O)[C@H](O)c3ccc(c(Cl)c3)Oc3cc2cc(c3O[C@@H]2O[C@H](CO)[C@@H](O)[C@H](O)[C@H]2O[C@H]2C[C@](C)(N)[C@H](O)[C@H](C)O2)Oc2ccc(cc2Cl)[C@H]1O` [vancomycin], for which the “CRE (serum creatinine) levels” value in the data set on BALB/c mice [1] (50, 200, 400 mg/kg/day iv or ip x7) is given as “not significantly affected”. The BUN change entry in the data set on BALB/c mice [1] (high-dose (400 mg/kg/day x7) ip, day 8, serum) is “trend toward increased BUN values”. Besides, the BUN change result in the data set with BALB/c mice [1] (high-dose (400 mg/kg/day x7) iv, day 8, serum) is on record as “statistically significant increase”. In addition, in the data set on BALB/c mice [1] (setting [4]), the “alkaline phosphatase (ALP)” value is “affected” and the “gamma-glutamyl transferase (GGT)” value is given as “affected”. Besides, the “Cmax in human (also therapeutic range)” value in data set [2] is 20000 to 50000 ng/mL. Besides, the “primary histopathological finding in kidneys” value in the data set with BALB/c mice [3] (400 mg/kg/day either iv or ip x7, day 8, H&E) is listed as “proximal tubular necrosis”. The “inflammatory cell infiltration into the affected renal tissue” value in the data set with BALB/c mice [3] (400 mg/kg/day iv or ip x7, day 8, H&E) is “minimal”. In addition, the “signs of toxicity in clinical chemistry and histopathology assessments” value in the data set with BALB/c mice [3] (iv-200 (200 mg/kg/day iv x7)) is “did not exhibit signs of toxicity”. In addition, in “Toxicokinetic” (BALB/c mice, 200 mg/kg), the “AUC^0→∞ after iv relative to ip administration (iv higher)” value is 1.7 fold. In “Toxicokinetic” (BALB/c mice, 200 mg/kg, after seven doses), the “difference in Cmax value between iv and ip administration (iv higher)” value turned out to be 3.4 fold. Moreover, the “clinical condition of animals in TK study” value in “Toxicokinetic” (iv high-dose group (400 mg/kg), some animals) was “moribund or dead”.
